Test [1] can be described thus: Inhibitory activity against rat brain Dipeptidyl aminopeptidase using 10 nM of [3H]Leu-enkephalin as substrate. The procedure, abridged: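 Membrane-bound dipeptidylaminopeptidase purified from rat brain and aminopeptidase M purified from rabbit kidney were each preincubated 15 min at 25 °C with or without increasing inhibitor concentrations in 50 mM Tris-HCl, pH 7.4. […] The reaction was stopped with HCl after 30 min, and tritiated metabolites were separated on polystyrene beads. IC50 came from log probit analysis of five inhibitor concentrations; mean ± SEM.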

The target in test [2] is T1, Neprilysin (Rattus norvegicus, UniProt P07861).
T1 sequence (P07861 whole entry): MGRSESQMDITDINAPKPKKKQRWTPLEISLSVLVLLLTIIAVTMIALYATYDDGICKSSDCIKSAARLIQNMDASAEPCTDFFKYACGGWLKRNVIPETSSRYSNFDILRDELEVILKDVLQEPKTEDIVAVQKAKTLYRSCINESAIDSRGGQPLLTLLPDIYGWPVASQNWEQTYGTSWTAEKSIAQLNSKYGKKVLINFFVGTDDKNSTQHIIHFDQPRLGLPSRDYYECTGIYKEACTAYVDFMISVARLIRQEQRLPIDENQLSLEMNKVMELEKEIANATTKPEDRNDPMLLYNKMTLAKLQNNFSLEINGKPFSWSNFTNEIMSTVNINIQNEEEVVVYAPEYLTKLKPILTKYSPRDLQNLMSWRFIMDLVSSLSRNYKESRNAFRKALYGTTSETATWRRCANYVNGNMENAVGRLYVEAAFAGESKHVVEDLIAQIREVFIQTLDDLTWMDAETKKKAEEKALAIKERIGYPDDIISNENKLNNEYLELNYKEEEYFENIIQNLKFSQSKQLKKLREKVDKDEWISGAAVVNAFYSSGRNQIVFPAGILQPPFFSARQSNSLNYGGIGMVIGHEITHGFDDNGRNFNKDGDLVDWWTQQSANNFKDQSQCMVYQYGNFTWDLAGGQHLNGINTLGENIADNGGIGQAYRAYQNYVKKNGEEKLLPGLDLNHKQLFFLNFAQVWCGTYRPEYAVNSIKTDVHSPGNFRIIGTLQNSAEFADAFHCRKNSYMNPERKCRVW
The experiment in a line: In vitro inhibition of enkephalinase purified from […]. The gist of the method: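 Enkephalinase purified from kidney (0.9 ± 0.2 pmol/100 µL final) was preincubated 15 min at 25 °C with or without increasing inhibitor concentrations in 50 mM Tris-HCl, pH 7.4. Tritiated metabolites were separated on polystyrene beads. IC50 came from log probit analysis of five inhibitor concentrations; mean ± SEM of five independent experiments.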

The target of test [3] is T1, Neprilysin. Kind of test: 50% inhibitory activity against enkephalinase purified from rabbit kidney with [3H]D-Ala2-Leu-enkephalin (20 nM) as substrate.

For orientation: IC50 means the concentration at which inhibition is half-maximal. Lower therefore signals greater potency in that assay. Consider `CC(NC(=O)C(CC(=O)NO)Cc1ccccc1)C(=O)O` (stereo unspecified), for which the IC50 in test [1] amounted to 2.1 nM; against Neprilysin [2], 2 nM.
Consider `O=CN(O)C(Cc1ccccc1)C(=O)NCC(=O)O` (stereo unspecified), for which the IC50 in test [1] stood at 232000 nM; against Neprilysin [2] it was 1500 nM.
At Neprilysin [2], `CC(C)CCNC(=O)CNC(=O)C(Cc1ccccc1)CN(O)C=O` (stereo unspecified) yielded an IC50 of 800 nM.
In turn, `O=C(CNC(=O)C(Cc1ccccc1)C(=O)NO)NCc1ccccc1` (stereo unspecified) came in with an IC50 against Neprilysin [2] of 750 nM.
As to `O=CN(O)CC(Cc1ccccc1)C(=O)NCC(=O)O` (stereo unspecified), the results for the IC50 (in test [1]; at Neprilysin [2]) were 305 nM and 10 nM, respectively.
`O=C(O)CNC(=O)C(CC(=O)O)Cc1ccccc1` (stereo unspecified): the IC50 against Neprilysin [2] was found to be 800 nM.
For `O=C(O)CNC(=O)C(CC(=O)NO)Cc1ccccc1` (stereo unspecified), inhibition in test [1] was half-maximal at 21 nM (IC50).
As to `CC(C)CCNC(=O)CNC(=O)C(CC(=O)NO)Cc1ccccc1` (stereo unspecified), at Neprilysin [2], half-maximal inhibition (IC50) was put at 600 nM.
On the same count and under the same terms, then `O=CN(O)CC(Cc1ccccc1)C(=O)NCC(=O)NCc1ccccc1` (stereo unspecified), with 1200 nM; and `COC(=O)CNC(=O)C(Cc1ccccc1)CN(O)C=O` (stereo unspecified), with 350 nM; and `O=C(O)CNC(=O)C(CNO)Cc1ccccc1` (stereo unspecified), with over 1 nM.
Same read-out and setting: then `CC(C)CCNC(=O)CNC(=O)C(Cc1ccccc1)C(=O)NO` (stereo unspecified), with 850 nM.
For `O=C(O)CNC(=O)C(Cc1ccccc1)C(=O)O` (stereo unspecified), half-maximal inhibition on Neprilysin [2] (IC50) required 700 nM.
As for `O=C(O)CNC(=O)C(Cc1ccccc1)C(=O)NO` (stereo unspecified), in test [1], the IC50 stood at 3500 nM.
As to `C[C@H](NC(=O)[C@H](CC(=O)NO)Cc1ccccc1)C(=O)O`, on Neprilysin [3], the IC50 was found to be 1.8 nM.
As for `CC(C)CCNC(=O)CNC(=O)C(Cc1ccccc1)N(O)C=O` (stereo unspecified), on Neprilysin [2], the IC50 was 30 nM. This counts as double-digit nanomolar.
On the same count and under the same terms, then `COC(=O)CNC(=O)C(Cc1ccccc1)C(=O)NO` (stereo unspecified), with 1 nM.
`C[C@H](NC(=O)[C@@H](CC(=O)NO)Cc1ccccc1)C(=O)O` (racemic) [KELATORPHAN]: inhibition at Neprilysin [3] was half-maximal at 1.7 nM (IC50). In other words, the single-digit nanomolar range.

These data come from ChEMBL document CHEMBL1123105, “New bidentates as full inhibitors of enkephalin-degrading enzymes: synthesis and analgesic properties” (J Med Chem, 1985).
